Experimental data as given in ChEMBL document CHEMBL4316599, “Synthesis, in vitro and in vivo biological evaluation of substituted 3-(5-imidazo[2,1-b]thiazolylmethylene)-2-indolinones as new potent anticancer agents” (Eur J Med Chem, 2019).
pIC50: −log10 of the molar value.

Key:
Tubulin (Bos taurus) [1] = molecular target: T1, Tubulin (Bos taurus) (UniProt Q6B856+Q862L2+Q862F3); test: Inhibition of [3H]colchicine binding to bovine brain tubulin at 5 uM after 20 mins relative to control
In short: (§1)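 Reaction mixtures held 1 μM tubulin, 5 μM [³H]colchicine and test compound at 5 or 50 μM. Read-out was percent inhibition of colchicine binding.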

Tubulin (Bos taurus) [2] = molecular target: T1, Tubulin (Bos taurus); test: Inhibition of [3H]colchicine binding to bovine brain tubulin at 50 uM after 20 mins relative to control; in short: as §1
CNS carcinoma cell = test: Cytotoxicity against human CNS cancer cells after 48 hrs by SRB assay; type: functional; conditions: for CC50: read-out: LC50 (the source's name)
In short: (§2)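 NCI-60 screen: single-dose pass at 10^-5 M, then a five-concentration assay from 10^-9 to 10^-4 M (highest 100 μM). Exposure was 48 h under standard NCI protocols. GI50, TGI and LC50 were derived per cell line and averaged by subpanel. Repeated tests are the mean of two experiments.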

Melanoma cell line = test: Cytotoxicity against human melanoma cells after 48 hrs by SRB assay; type: functional; conditions: for CC50: read-out: LC50 (the source's name); in short: as §2
Leukemia cell = test: Cytotoxicity against human leukemia cells after 48 hrs by SRB assay; type: functional; in short: as §2
NSCLC = test: Cytotoxicity against human NSCLC cells after 48 hrs by SRB assay; type: functional; in short: as §2
[3] = Cytotoxicity against human COLON cells after 48 hrs by SRB assay; type: functional; conditions: for CC50: read-out: LC50 (the source's name); in short: as §2
Ovarian carcinoma cell = test: Cytotoxicity against human ovarian cancer cells after 48 hrs by SRB assay; type: functional; in short: as §2
Renal cancer cell line = test: Cytotoxicity against human renal cancer cells after 48 hrs by SRB assay; type: functional; in short: as §2
Prostatic carcinoma cell = test: Cytotoxicity against human prostate cancer cells after 48 hrs by SRB assay; type: functional; in short: as §2
Breast carcinoma cell = test: Cytotoxicity against human breast cancer cells after 48 hrs by SRB assay; type: functional; in short: as §2
Tubulin = Tubulin (Bos taurus, UniProt Q6B856+Q862L2+Q862F3); test: Inhibition of bovine brain tubulin polymerization after 20 mins by spectrophotometric analysis
In short: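 Bovine brain tubulin (10 μM) in glutamate buffer preincubated with varying compound levels at 30 °C, then chilled to 0 °C. GTP added to 0.4 mM final, then warmed to 30 °C. Assembly followed by turbidity at 350 nm. IC50 is the concentration halving the extent of assembly after 20 min.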

K562 [4] = test: Cytotoxicity against human K562 cells after 48 hrs by SRB assay; type: functional, cell-based
K562 [5] = test: Cell cycle arrest in human K562 cells assessed as mitotic index at IC50 by Giemsa staining-based assay (reference value: 3%); type: functional
K562 [6] = test: Cell cycle arrest in human K562 cells assessed as mitotic index at 5 times IC50 by Giemsa staining-based assay (reference value: 3%); type: functional
K562 [7] = test: Cell cycle arrest in human K562 cells assessed as mitotic index at 10 times IC50 by Giemsa staining-based assay (reference value: 3%); type: functional
K562 [8] = test: Cytotoxicity against human K562 cells after 16 hrs by SRB assay; conditions: K562, 16 h

| SMILES | GI50 (CNS carcinoma cell) [µM] | TGI (CNS carcinoma cell) [µM] | GI50 (Melanoma cell line) [µM] | TGI (Melanoma cell line) [µM] | CC50 (Melanoma cell line) [µM] | GI50 (Leukemia cell) [µM] | TGI (Leukemia cell) [µM] | GI50 (NSCLC) [µM] | TGI (NSCLC) [µM] | GI50 [3] [µM] | TGI [3] [µM] | GI50 (Ovarian carcinoma cell) [µM] | TGI (Ovarian carcinoma cell) [µM] | GI50 (Renal cancer cell line) [µM] | TGI (Renal cancer cell line) [µM] | GI50 (Prostatic carcinoma cell) [µM] | GI50 (Breast carcinoma cell) [µM] | TGI (Breast carcinoma cell) [µM] | CC50 [3] [µM] | LC50 (50% lethal concentration) (Ovarian carcinoma cell) [µM] | also measured |
| --- | --- | --- | --- | --- | --- | --- | --- | --- | --- | --- | --- | --- | --- | --- | --- | --- | --- | --- | --- | --- | --- |
| Cc1nc2sccn2c1-c1nc2sccn2c1C=C1C(=O)Nc2cc(Cl)ccc21 | – | – | – | – | – | – | – | – | – | – | – | – | – | – | – | – | – | – | – | – | inhibition (Tubulin (Bos taurus) [1]): 15%; inhibition (Tubulin (Bos taurus) [2]): 28% |
| O=C1Nc2ccc(O)cc2/C1=C/c1c(-c2ccncc2)nc2sccn12 | 4.46 | 80.4 | 15.8 | 89.4 | 99.1 | 10.1 | 67.6 | 21.2 | 76.8 | 7.5 | 93 | 33.8 | 86.2 | 43 | 90.1 | 15 | 4.43 | 84.2 | – | – | – |
| O=C1Nc2ccccc2C1=Cc1c(-c2ccncc2)nc2sccn12 | 1.6 | 49.7 | 3.27 | 78.3 | 92.2 | 2.65 | 92 | 8.97 | 82.4 | 0.68 | 63.4 | 2.34 | 61.3 | 14.9 | 73.2 | 1.1 | 5.42 | 67.3 | 94.3 | 91.8 | CC50 (CNS carcinoma cell): 95 µM; LC50 (50% lethal concentration) (Renal cancer cell line): 92.4 µM |
| COc1nc2sc(C)cn2c1/C=C1/C(=O)Nc2ccc(O)cc21 | 4.76 | 64 | 4.88 | 38.6 | 94 | 3.32 | 61.7 | 7.54 | 72 | 4.79 | 78.2 | 12.8 | 63.5 | 6.58 | 79.4 | 7.59 | 4.57 | 66.2 | 98.2 | – | TGI (Prostatic carcinoma cell): 96.2 µM |
| COc1cc2c(cc1C)NC(=O)/C2=C/c1c(OC)nc2sc(C)cn12 | 5.7 | 20.4 | 31.5 | 91.7 | – | – | – | 5.25 | 74.9 | 42.9 | 91.7 | 7.22 | 47.1 | 5.81 | 58.9 | 18.8 | 4.57 | 50.9 | – | 91.4 | CC50 (CNS carcinoma cell): 68.3 µM; LC50 (NSCLC): 98 µM; LC50 (50% lethal concentration) (Renal cancer cell line): 90.6 µM; LC50 (concentration killing 50% of cells) (Breast carcinoma cell): 91.4 µM |
| COc1nc2sc(C)cn2c1/C=C1/C(=O)Nc2ccccc21 | 1.97 | 40.1 | 16.2 | 74.8 | 94.9 | 0.5 | 7.25 | 5.68 | 65.2 | 0.8 | 56.8 | 6.29 | 55.6 | 3.53 | 67.6 | 2.09 | 2.52 | 67.3 | 93.3 | 96.3 | CC50 (CNS carcinoma cell): 87.9 µM; LC50 (Leukemia cell): 93.7 µM; LC50 (NSCLC): 99 µM; TGI (Prostatic carcinoma cell): 45 µM; IC50 (Tubulin): 3.4 µM; inhibition (Tubulin (Bos taurus) [1]): 39%; inhibition (Tubulin (Bos taurus) [2]): 81%; Activity (K562 [4]): Dose-dependent effect; Activity (K562 [5]): 42%; Activity (K562 [6]): 61%; Activity (K562 [7]): 80%; pIC50 (K562 [8]): 6.00 |
| COc1nc2sc(C)cn2c1C=C1C(=O)N(C)c2ccccc21 | 9.82 | 42.4 | 8.08 | 34.2 | 93.4 | 4.35 | 74.2 | 9.5 | 73.2 | 4.05 | 36.3 | 10.5 | 67 | 13.1 | 70.5 | 12.6 | 4.82 | 58.2 | 91.1 | 92.8 | CC50 (CNS carcinoma cell): 97.3 µM; LC50 (NSCLC): 95.1 µM; TGI (Prostatic carcinoma cell): 66.7 µM |
| COc1ccc2c(c1)/C(=C/c1c(-c3ccncc3)nc3sccn13)C(=O)N2C | 0.38 | 63.1 | 5.97 | 85.3 | – | 0.35 | 81.8 | 0.55 | 82.4 | 0.34 | 78.8 | 1.14 | 62.4 | 0.5 | 65.5 | 0.39 | 0.44 | 80.1 | 93 | 93.2 | LC50 (Leukemia cell): 96.1 µM; TGI (Prostatic carcinoma cell): 68.8 µM |
| COc1nc2sc(C)cn2c1/C=C1/C(=O)Nc2c1ccc1ccccc21 | 0.42 | 38.6 | 0.52 | 43.3 | 95 | 0.34 | 84.8 | 2.82 | 45.3 | 0.37 | 34.6 | 0.62 | 35.3 | 1.06 | 38.3 | 0.3 | 0.79 | 51.3 | 71.1 | 91.2 | CC50 (CNS carcinoma cell): 82.9 µM; LC50 (NSCLC): 91.4 µM; LC50 (50% lethal concentration) (Renal cancer cell line): 89.6 µM; TGI (Prostatic carcinoma cell): 35.2 µM; CC50 (Prostatic carcinoma cell; read-out: LC50 (the source's name)): 75.9 µM |
| COc1cc2c(c(OC)c1OC)/C(=C\c1c(OC)nc3sc(C)cn13)C(=O)N2 | 7.79 | 33.6 | 7.86 | 65.7 | 95.6 | 5.73 | – | 9.26 | 58.8 | 6.89 | 69.9 | 13.8 | 63.2 | 9.36 | 45 | 11.3 | 5.37 | 29.2 | 97.2 | 93 | CC50 (CNS carcinoma cell): 81.4 µM; LC50 (NSCLC): 99.4 µM; LC50 (50% lethal concentration) (Renal cancer cell line): 98.2 µM; LC50 (concentration killing 50% of cells) (Breast carcinoma cell): 99.3 µM |
| COc1ccc2c(c1)/C(=C\c1c(OC)nc3sc(C)cn13)C(=O)N2 | 0.43 | 33.6 | 3.46 | 67.7 | – | 0.43 | – | 1.49 | 58.6 | 0.32 | 35.7 | 1.32 | 42.6 | 0.65 | 61.8 | 0.38 | 0.87 | 61.3 | 79.2 | 87.6 | CC50 (CNS carcinoma cell): 85.4 µM; LC50 (NSCLC): 88.9 µM; TGI (Prostatic carcinoma cell): 52.8 µM |
